Reference: article PMC8520753 (CPT: Pharmacometrics & Systems Pharmacology, 2021)
“Also recorded” adds a separate entry of the source. Read-outs that look alike come from different tables or passages of the source.

Columns and labels:
[1] = Refined pediatric population pharmacokinetic; type: in vivo, children (pediatric patients); conditions: for Relative oral bioavailability: set to 100% for 0.12 mg/kg
Outline: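 Children from birth to <18 y (VTE and post-Fontan) received oral bodyweight-adjusted rivaroxaban at 0.4 mg–20 mg, as single or multiple o.d./b.i.d./t.i.d. doses of tablet, oral suspension or granules. Plasma concentrations were fitted by PopPK with an 82.48 kg adult reference weight. Age, dose/kg on F1, formulation on ka, renal function and Fontan were screened graphically, then against random-effect estimates.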

CYP3A7 = CYP3A7 (Homo sapiens, UniProt P24462); test: In vitro analyses of CYP3A7 contribution; type: in vitro ADME; conditions: historic and recently repeated in vitro analyses, unpublished, data on file
[2] = subject with a bodyweight of 70 kg; cited from earlier work
[3] = integrated PopPK model in adults; cited from earlier work
[4] = cited from earlier work
[5] = cited from earlier work; remark: listed apart in the source
[6] = PopPK fixed effect, children, reference BW 82.48 kg

Sequence of CYP3A7 (P24462 whole entry): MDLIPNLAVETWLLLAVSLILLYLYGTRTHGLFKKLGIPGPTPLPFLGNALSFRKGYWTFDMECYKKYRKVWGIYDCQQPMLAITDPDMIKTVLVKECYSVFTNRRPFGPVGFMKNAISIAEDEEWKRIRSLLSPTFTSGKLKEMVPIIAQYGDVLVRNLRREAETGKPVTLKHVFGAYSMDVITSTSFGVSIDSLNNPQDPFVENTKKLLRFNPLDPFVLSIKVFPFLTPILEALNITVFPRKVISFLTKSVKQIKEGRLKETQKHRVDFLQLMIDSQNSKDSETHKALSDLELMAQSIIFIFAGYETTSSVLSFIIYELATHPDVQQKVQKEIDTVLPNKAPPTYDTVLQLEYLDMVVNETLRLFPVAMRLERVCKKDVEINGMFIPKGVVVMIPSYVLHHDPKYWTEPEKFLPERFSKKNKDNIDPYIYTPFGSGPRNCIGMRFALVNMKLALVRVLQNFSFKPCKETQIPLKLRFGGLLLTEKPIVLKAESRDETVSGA

ka, tablet, granules for oral suspension and diluted ready-to-use oral suspension [1]: 0.799 h⁻¹ | ka, undiluted ready-to-use oral suspension [1]: 0.226 h⁻¹ | ka for tablets, granules and diluted suspension ([1]; PopPK fixed effect, children): 0.799 h⁻¹ | ka for undiluted suspension ([1]; PopPK fixed effect, children): 0.226 h⁻¹ | CL for subject with BW of 82.48 kg [1, 6]: 8.02 L/h | Q for subjects with BW of 82.48 kg [1, 6]: 2.50 L/h | Vc for subject with BW of 82.48 kg [1, 6]: 53.2 L | Vp for subject with BW of 82.48 kg [1, 6]: 59.1 L | Exponent to scale Vc and Vp on BW ([1]; allometric exponent, assumed identical for Vc and Vp): 0.821 | Exponent to scale Q on BW ([1]; allometric exponent, children): 0.761 | Relative oral bioavailability ([1]; at 0.30 mg/kg): 79.1% | Relative oral bioavailability ([1]; at 0.50 mg/kg): 68.1% | Effect of bodyweight on CL, Q, Vc and Vp ([1]; covariate analysis): significant effect | Effect of age on CL or F1 ([1]; covariate analysis, age 0 to 18 years): No effect | Effect of comedication (weak or moderate CYP3A4 inhibitors, CYP3A4 inducers) on CL or F1 ([1]; exploratory evaluation): no significant effect | clearance ([1]; human, plasma, oral): 134 mL/min | ωCL2 (exponential), interindividual variability ([1]; random effect on CL): 0.0705 | ωF12 (exponential), interindividual variability ([1]; random effect on F1): 0.0612 | Population variation of CL (interindividual variability) ([1]; sqrt{exp(ω^2)-1}*100): 27.0% | Population variation of F1 (interindividual variability) ([1]; sqrt{exp(ω^2)-1}*100): 25.1% | Contribution of CYP3A7 to the high clearance below 2 years (CYP3A7): could also be excluded
Structure (SMILES): O=C(NC[C@H]1CN(c2ccc(N3CCOCC3=O)cc2)C(=O)O1)c1ccc(Cl)s1 [rivaroxaban]
Influence of renal function on PK ([1]; covariate analysis, four approaches, eGFR 43.8 to 456 ml/min/1.73 m^2): None of the four methods to test for an influence of renal function led to a significant improvement; also recorded: None of the four tested methods could improve the model fit | Dose-dependency of relative oral bioavailability ([1]; ~0.1 to 0.5 mg/kg single doses): decrease with increasing dose per bodyweight | Total plasma clearance [2]: 7.26 L/h | Total plasma clearance [3]: 6.58 L/h | Share of elimination by CYP3A, glomerular filtration and tubular secretion ([4]; adult mass balance data): ~ 54% | Excreted unchanged via feces ([4]; adult mass balance): 7% | Share of elimination by CYP2J2 ([4]; adult mass balance): 14% | Share of elimination by CYP-independent hydrolysis ([4]; adult mass balance): 14% | Unaccounted in the mass balance study ([4]; adult mass balance): 11% | Biopharmaceutics Classification System class [5]: class 2
